# Source: ChEMBL document CHEMBL5532753, “Bipyraloxifene - a modified raloxifene vector against triple-negative breast cancer” (RSC Med Chem, 2024)
# Calls of active or inactive are those of the source. The calls are words filed in the database; no cut-off is given here.
# Legend:
# MDA-MB-231 [1] = experiment: Induction of apoptosis in human MDA-MB-231 cells assessed as viable cells at IC50 concentration incubated for 72 hrs by Annexin V/propidium iodide staining based flow cytometry analysis (reference value: 95.0 %); format: functional
# U-251 [2] = experiment: Antiproliferative activity against human U-251 cells assessed as reduction in cell viability by measuring total mitochondrial respiration incubated for 72 hrs by MTT assay; format: functional, cell-based; conditions: U-251, 72 h
# Outline: (§1)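 Adherent tumour lines grown in HEPES-buffered RPMI-1640 with 10% heat-inactivated FCS, 2 mM L-glutamine, 0.01% sodium pyruvate, penicillin/streptomycin, 37 °C, 5% CO2. Seeding per well: MCF-7 7 × 10³, MDA-MB-231 4 × 10³, MDA-MB-361 6 × 10³, U251 2 × 10³. Cells seeded overnight, then exposed to a dose range for 72 h from 20 mM DMSO stocks diluted in medium. Washed, fixed, read by MTT or CV. IC50 given as mean ± SD of at least three independent experiments.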
# [3] = Cytotoxicity against mouse Peritoneal exudate cell assessed as reduction in cell viability by measuring number of adherent cells incubated for 72 hrs by crystal violet staining based assay; format: toxicity
# Outline: (§2)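 Mouse peritoneal exudate cells were exposed to a dose range for 72 h, and viability was read by MTT (mitochondrial respiration) or CV (adherent cells). Compounds came from 20 mM DMSO stocks diluted in medium. IC50 given as mean ± SD.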
# MDA-MB-231 [4] = experiment: Induction of RNS production in human MDA-MB-231 cells assessed as oxidative burst incubated for 72 hrs by DHR staining based flow cytometry analysis; format: functional, cell-based
# Outline: (§3)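 MDA-MB-231 cells were treated for 72 h, then pre-stained with 1 µM dihydrorhodamine 123 for 20 min at 37 °C. After PBS washing and trypsinisation, ROS/RNS were read by flow cytometry.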
# MDA-MB-231 [5] = experiment: Induction of apoptosis in human MDA-MB-231 cells assessed as abnormal cell size incubated for 72 hrs by propidium iodide staining based fluorescence microscopy analysis; format: functional
# MDA-MB-231 [6] = experiment: Antiproliferative activity against human MDA-MB-231 cells assessed as reduction in cell viability at IC50 concentration incubated for 72 hrs in presence of chloroquine by crystal violet staining based assay; format: functional
# [7] = (§4) Selectivity index, ratio of IC50 for cytotoxicity against mouse Peritoneal exudate cell assessed as reduction in cell viability by measuring total mitochondrial respiration to IC50 for antiproliferative activity against human MDA-MB-231 cells assessed as reduction in cell viability by measuring total mitochondrial respiration; format: toxicity, cell-based; conditions: mouse peritoneal exudate cells versus human MDA-MB-231 cells, read-out: Ratio IC50
# Outline: (§5)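 Selectivity index is the IC50 in normal mouse peritoneal exudate cells divided by the IC50 in MDA-MB-231. Both IC50s come from 72 h dose-range treatment, read by the same assay: CV (adherent cells) or MTT (mitochondrial respiration).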
# U-251 [8] = experiment: Antiproliferative activity against human U-251 cells assessed as reduction in cell viability by measuring number of adherent cells incubated for 72 hrs by crystal violet staining based assay; format: functional; conditions: U-251, 72 h; outline: as §1
# MDA-MB-361 [9] = experiment: Antiproliferative activity against human MDA-MB-361 cells assessed as reduction in cell viability by measuring total mitochondrial respiration incubated for 72 hrs by MTT assay; format: functional, cell-based; conditions: MDA-MB-361, 72 h; outline: as §1
# MDA-MB-361 [10] = experiment: Antiproliferative activity against human MDA-MB-361 cells assessed as reduction in cell viability by measuring number of adherent cells incubated for 72 hrs by crystal violet staining based assay; format: functional; conditions: MDA-MB-361, 72 h; outline: as §1
# MDA-MB-231 [11] = experiment: Induction of apoptosis in human MDA-MB-231 cells assessed as early apoptotic cells at IC50 concentration incubated for 72 hrs by Annexin V/propidium iodide staining based flow cytometry analysis (reference value: 0.72 %); format: functional
# MDA-MB-231 [12] = experiment: Induction of apoptosis in human MDA-MB-231 cells assessed as necrotic cells at IC50 concentration incubated for 72 hrs by Annexin V/propidium iodide staining based flow cytometry analysis (reference value: 1.11 %); format: functional
# MDA-MB-231 [13] = experiment: Induction of apoptosis in human MDA-MB-231 cells assessed as caspase activation incubated for 72 hrs by Apostat staining based flow cytometry analysis; format: functional, cell-based
# MCF7 [14] = experiment: Antiproliferative activity against human MCF7 cells assessed as reduction in cell viability by measuring number of adherent cells incubated for 72 hrs by crystal violet staining based assay; format: functional; conditions: MCF7, 72 h; outline: as §1
# MCF7 [15] = experiment: Antiproliferative activity against human MCF7 cells assessed as reduction in cell viability by measuring total mitochondrial respiration incubated for 72 hrs by MTT assay; format: functional, cell-based; conditions: MCF7, 72 h; outline: as §1
# MDA-MB-231 [16] = experiment: Induction of ROS production in human MDA-MB-231 cells assessed as oxidative burst incubated for 72 hrs by DHR staining based flow cytometry analysis; format: functional, cell-based; outline: as §3
# MDA-MB-231 [17] = experiment: Induction of apoptosis in human MDA-MB-231 cells assessed as abnormal cell shape incubated for 72 hrs by propidium iodide staining based fluorescence microscopy analysis; format: functional
# MDA-MB-231 [18] = experiment: Induction of apoptosis in human MDA-MB-231 cells assessed as increase in cell nuclei incubated for 72 hrs by propidium iodide staining based fluorescence microscopy analysis; format: functional
# MDA-MB-231 [19] = experiment: Antiproliferative activity against human MDA-MB-231 cells assessed as reduction in cell viability at IC50 concentration incubated for 72 hrs in presence of 3-MA by crystal violet staining based assay; format: functional
# MDA-MB-231 [20] = experiment: Antiproliferative activity against human MDA-MB-231 cells assessed as reduction in cell viability by measuring number of adherent cells incubated for 72 hrs by crystal violet staining based assay; format: functional; conditions: MDA-MB-231, 72 h; outline: as §1
# MDA-MB-231 [21] = experiment: Induction of autophagy in human MDA-MB-231 cells at IC50 concentration incubated for 72 hrs by acridine orange staining based flow cytometry analysis; format: functional, cell-based
# MDA-MB-231 [22] = experiment: Induction of apoptosis in human MDA-MB-231 cells assessed as late apoptotic cells at IC50 concentration incubated for 72 hrs by Annexin V/propidium iodide staining based flow cytometry analysis (reference value: 3.19 %); format: functional
# [23] = Cytotoxicity against mouse Peritoneal exudate cell assessed as reduction in cell viability by measuring total mitochondrial respiration incubated for 72 hrs by MTT assay; format: toxicity, cell-based; conditions: peritoneal exudate cells; outline: as §2
# MDA-MB-231 [24] = experiment: Antiproliferative activity against human MDA-MB-231 cells assessed as reduction in cell viability by measuring total mitochondrial respiration incubated for 72 hrs by MTT assay; format: functional, cell-based; conditions: MDA-MB-231, 72 h; outline: as §1
# MDA-MB-231 [25] = experiment: Induction of autophagy in human MDA-MB-231 cells assessed as increase in granularity of the cellular cytoplasm at IC50 concentration incubated for 72 hrs by flow cytometric analysis
# MDA-MB-231 [26] = experiment: Induction of apoptosis in human MDA-MB-231 cells assessed as chromatin condensation incubated for 72 hrs by propidium iodide staining based fluorescence microscopy analysis; format: functional, cell-based
# [27] = as §4, with “number of adherent cells” for “total mitochondrial respiration”; format: toxicity, cell-based; conditions: mouse peritoneal exudate cells versus human MDA-MB-231 cells, read-out: Ratio IC50; outline: as §5
SMILES,Activity (MDA-MB-231 [1]),IC50 (U-251 [2]),IC50 at 72 h [3],Activity (MDA-MB-231 [4]),Activity (MDA-MB-231 [5]),Activity (MDA-MB-231 [6]),IC50 (U-251 [8]),IC50 (MDA-MB-361 [9]),IC50 (MDA-MB-361 [10]),Activity (MDA-MB-231 [11]),Activity (MDA-MB-231 [12]),Activity (MDA-MB-231 [13]),IC50 (MCF7 [14]),IC50 (MCF7 [15]),Activity (MDA-MB-231 [16]),Activity (MDA-MB-231 [17]),Activity (MDA-MB-231 [18]),Activity (MDA-MB-231 [19]),IC50 (MDA-MB-231 [20]),Activity (MDA-MB-231 [21]),other results
COc1ccc(-c2sc3cc(OC)ccc3c2C(=O)c2ccc(OCc3ccnc(-c4ccccn4)c3)cc2)cc1,46.4%,2.2 µM,18.9 µM,Active,Active,Active,2.6 µM,6.3 µM,> 100 µM,29.3%,1.01%,Active,2.4 µM,2.15 µM,Active,Active,Active,Active,1.5 µM,Active,selectivity ratio [7]: 9.5; Activity (MDA-MB-231 [22]): 23.3%; IC50 at 72 h [23]: 15.4 µM; IC50 (MDA-MB-231 [24]): 1.6 µM; Activity (MDA-MB-231 [25]): Active; Activity (MDA-MB-231 [26]): Active; selectivity ratio [27]: 12.6
O=C(c1ccc(OCCN2CCCCC2)cc1)c1c(-c2ccc(O)cc2)sc2cc(O)ccc12 [RALOXIFENE],67%,19.2 µM,20.4 µM,Active,Active,Active,23.4 µM,22.2 µM,38.9 µM,20.6%,0.93%,Active,21.4 µM,16.8 µM,Active,Active,Active,Active,22 µM,Active,Activity (MDA-MB-231 [22]): 11.5%; IC50 at 72 h [23]: 18.3 µM; IC50 (MDA-MB-231 [24]): 19.1 µM; Activity (MDA-MB-231 [25]): Active; Activity (MDA-MB-231 [26]): Active
